Experimental data taken from ChEMBL document CHEMBL1828609, “Strategies to lower the Pgp efflux liability in a series of potent indole azetidine MCHR1 antagonists” (Bioorg Med Chem Lett, 2011).
Each block holds one compound with its values, some of them ahead of it.

What was measured:
[1] = Ratio of drug level in brain to plasma in wild type FVB mouse after 8 hrs; type: ADME, cell-free; details: read-out: BPR
In short: (§1)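 Single 15 mg/kg intravenous dose given to Pgp knockout and wild-type mice. Brain and plasma levels followed over 8 h, and brain/plasma ratios calculated at each time point.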

[2] = Ratio of drug level in brain to plasma in P-gp transporter knockout FVB mouse after 8 hrs; type: ADME, cell-free; details: read-out: BPR; in short: as §1
[3] = target: Voltage-gated inwardly rectifying potassium channel KCNH2 (Homo sapiens, UniProt Q12809); assay: Inhibition of human ERG
[4] = Permeability from apical to basolateral side in MDCK cells expressing human MDR1 assessed as compound recovery; type: ADME, cell-based, Canis lupus familiaris; details: dog, read-out: permeability
In short: (§2)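 Bidirectional MDR1-MDCK permeability run with 2 h incubation; percent recovery of compound determined for the A-to-B and B-to-A directions.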

[5] = Permeability from basolateral to apical side in MDCK cells expressing human MDR1 assessed as compound recovery; type: ADME, cell-based, Canis lupus familiaris; details: dog, read-out: permeability; in short: as §2
[6] = target: Melanin-concentrating hormone receptor 1 (Rattus norvegicus, UniProt P97639); assay: Displacement of [125I]-S36057 from rat MCH1 receptor
[7] = Drug uptake in rat brain at 10 mg/kg, po after 4 hrs; type: ADME, organism-based; parameters: dose 10 mg/kg, route oral; details: read-out: Drug uptake
In short: (§3)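 Rats dosed orally at 10 mg/kg. Brain (ng/g) and plasma (ng/mL) levels taken at 4 h, giving the brain-to-plasma exposure comparison.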

[8] = Plasma concentration in rat at 10 mg/kg, po after 4 hrs; type: ADME, organism-based; parameters: dose 10 mg/kg, route oral; in short: as §3
[9] = Apparent permeability from apical to basolateral side in MDCK cells expressing human MDR1 after 2 hrs; type: ADME, cell-based, Canis lupus familiaris; details: dog
In short: (§4)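 MDR1-MDCK monolayers; apparent permeability measured in both directions (A-to-B and B-to-A) after 2 h incubation. Efflux ratio calculated as Papp(B-to-A)/Papp(A-to-B).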

[10] = Apparent permeability from basolateral to apical side in MDCK cells expressing human MDR1 after 2 hrs; type: ADME, cell-based, Canis lupus familiaris; details: dog; in short: as §4
[11] = Efflux ratio of permeability from basolateral to apical over apical to basolateral side of MDCK cells expressing human MDR1 after 2 hrs; type: ADME, cell-based, Canis lupus familiaris; details: dog; in short: as §4
[12] = Apparent permeability of the compound at pH 7.4 by PAMPA method; type: ADME
[13] = Apparent permeability of the compound at pH 3 to 7.4 by PAMPA method; type: ADME
[14] = Plasma concentration in wild type FVB mouse at 15 mg/kg, iv after 1 hr; type: ADME, organism-based; parameters: dose 15 mg/kg, route intravenous; in short: as §1
[15] = Plasma concentration in P-gp transporter knockout FVB mouse at 15 mg/kg, iv after 1 hr; type: ADME, organism-based; parameters: dose 15 mg/kg, route intravenous; in short: as §1
[16] = Plasma concentration in wild type FVB mouse at 15 mg/kg, iv after 3 hrs; type: ADME, organism-based; parameters: dose 15 mg/kg, route intravenous; in short: as §1
[17] = Plasma concentration in P-gp transporter knockout FVB mouse at 15 mg/kg, iv after 3 hrs; type: ADME, organism-based; parameters: dose 15 mg/kg, route intravenous; in short: as §1
[18] = Plasma concentration in wild type FVB mouse at 15 mg/kg, iv after 6 hrs; type: ADME, organism-based; parameters: dose 15 mg/kg, route intravenous; in short: as §1
[19] = Plasma concentration in P-gp transporter knockout FVB mouse at 15 mg/kg, iv after 6 hrs; type: ADME, organism-based; parameters: dose 15 mg/kg, route intravenous; in short: as §1
[20] = Plasma concentration in wild type FVB mouse at 15 mg/kg, iv after 8 hrs; type: ADME, organism-based; parameters: dose 15 mg/kg, route intravenous; in short: as §1
[21] = Plasma concentration in P-gp transporter knockout FVB mouse at 15 mg/kg, iv after 8 hrs; type: ADME, organism-based; parameters: dose 15 mg/kg, route intravenous; in short: as §1
[22] = Drug uptake in wild type FVB mouse brain at 15 mg/kg, iv after 1 hr; type: ADME, organism-based; parameters: dose 15 mg/kg, route intravenous; details: read-out: Drug uptake; in short: as §1
[23] = Drug uptake in P-gp transporter knockout FVB mouse brain at 15 mg/kg, iv after 1 hr; type: ADME, organism-based; parameters: dose 15 mg/kg, route intravenous; details: read-out: Drug uptake; in short: as §1
[24] = Drug uptake in wild type FVB mouse brain at 15 mg/kg, iv after 3 hrs; type: ADME, organism-based; parameters: dose 15 mg/kg, route intravenous; details: read-out: Drug uptake; in short: as §1
[25] = Drug uptake in P-gp transporter knockout FVB mouse brain at 15 mg/kg, iv after 3 hrs; type: ADME, organism-based; parameters: dose 15 mg/kg, route intravenous; details: read-out: Drug uptake; in short: as §1
[26] = Drug uptake in wild type FVB mouse brain at 15 mg/kg, iv after 6 hrs; type: ADME, organism-based; parameters: dose 15 mg/kg, route intravenous; details: read-out: Drug uptake; in short: as §1
[27] = Drug uptake in P-gp transporter knockout FVB mouse brain at 15 mg/kg, iv after 6 hrs; type: ADME, organism-based; parameters: dose 15 mg/kg, route intravenous; details: read-out: Drug uptake; in short: as §1
[28] = Drug uptake in wild type FVB mouse brain at 15 mg/kg, iv after 8 hrs; type: ADME, organism-based; parameters: dose 15 mg/kg, route intravenous; details: read-out: Drug uptake; in short: as §1
[29] = Drug uptake in P-gp transporter knockout FVB mouse brain at 15 mg/kg, iv after 8 hrs; type: ADME, organism-based; parameters: dose 15 mg/kg, route intravenous; details: read-out: Drug uptake; in short: as §1
[30] = Ratio of drug level in brain to plasma in wild type FVB mouse after 1 hr; type: ADME, cell-free; details: read-out: BPR; in short: as §1
[31] = Ratio of drug level in brain to plasma in P-gp transporter knockout FVB mouse after 1 hr; type: ADME, cell-free; details: read-out: BPR; in short: as §1
[32] = Ratio of drug level in brain to plasma in wild type FVB mouse after 3 hrs; type: ADME, cell-free; details: read-out: BPR; in short: as §1
[33] = Ratio of drug level in brain to plasma in P-gp transporter knockout FVB mouse after 3 hrs; type: ADME, cell-free; details: read-out: BPR; in short: as §1
[34] = Ratio of drug level in brain to plasma in wild type FVB mouse after 6 hrs; type: ADME, cell-free; details: read-out: BPR; in short: as §1
[35] = Ratio of drug level in brain to plasma in P-gp transporter knockout FVB mouse after 6 hrs; type: ADME, cell-free; details: read-out: BPR; in short: as §1
[36] = Drug uptake in rat brain at 10 mg/kg, sc after 4 hrs; type: ADME, organism-based; parameters: dose 10 mg/kg, route subcutaneous; details: read-out: Drug uptake
In short: (§5)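 Rat PK with subcutaneous dosing at 10 mg/kg. Brain and plasma concentrations determined 4 h after the dose.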

[37] = Plasma concentration in rat at 10 mg/kg, sc after 4 hrs; type: ADME, organism-based; parameters: dose 10 mg/kg, route subcutaneous; in short: as §5
[38] = Ratio of drug level in brain to plasma in rat; type: ADME, cell-free; details: read-out: BPR; in short: as §3

Melanin-concentrating hormone receptor 1, sequence (P97639 whole entry): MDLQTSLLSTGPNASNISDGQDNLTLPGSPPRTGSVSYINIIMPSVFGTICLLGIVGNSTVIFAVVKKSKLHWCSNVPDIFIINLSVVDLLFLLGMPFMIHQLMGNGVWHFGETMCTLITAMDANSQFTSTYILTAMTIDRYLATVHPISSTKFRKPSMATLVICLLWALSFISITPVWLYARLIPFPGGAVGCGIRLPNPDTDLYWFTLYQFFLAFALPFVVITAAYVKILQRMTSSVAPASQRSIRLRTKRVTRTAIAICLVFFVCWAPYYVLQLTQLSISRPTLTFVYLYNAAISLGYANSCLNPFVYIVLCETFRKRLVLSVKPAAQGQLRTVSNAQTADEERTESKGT
Voltage-gated inwardly rectifying potassium channel KCNH2, sequence (Q12809 whole entry): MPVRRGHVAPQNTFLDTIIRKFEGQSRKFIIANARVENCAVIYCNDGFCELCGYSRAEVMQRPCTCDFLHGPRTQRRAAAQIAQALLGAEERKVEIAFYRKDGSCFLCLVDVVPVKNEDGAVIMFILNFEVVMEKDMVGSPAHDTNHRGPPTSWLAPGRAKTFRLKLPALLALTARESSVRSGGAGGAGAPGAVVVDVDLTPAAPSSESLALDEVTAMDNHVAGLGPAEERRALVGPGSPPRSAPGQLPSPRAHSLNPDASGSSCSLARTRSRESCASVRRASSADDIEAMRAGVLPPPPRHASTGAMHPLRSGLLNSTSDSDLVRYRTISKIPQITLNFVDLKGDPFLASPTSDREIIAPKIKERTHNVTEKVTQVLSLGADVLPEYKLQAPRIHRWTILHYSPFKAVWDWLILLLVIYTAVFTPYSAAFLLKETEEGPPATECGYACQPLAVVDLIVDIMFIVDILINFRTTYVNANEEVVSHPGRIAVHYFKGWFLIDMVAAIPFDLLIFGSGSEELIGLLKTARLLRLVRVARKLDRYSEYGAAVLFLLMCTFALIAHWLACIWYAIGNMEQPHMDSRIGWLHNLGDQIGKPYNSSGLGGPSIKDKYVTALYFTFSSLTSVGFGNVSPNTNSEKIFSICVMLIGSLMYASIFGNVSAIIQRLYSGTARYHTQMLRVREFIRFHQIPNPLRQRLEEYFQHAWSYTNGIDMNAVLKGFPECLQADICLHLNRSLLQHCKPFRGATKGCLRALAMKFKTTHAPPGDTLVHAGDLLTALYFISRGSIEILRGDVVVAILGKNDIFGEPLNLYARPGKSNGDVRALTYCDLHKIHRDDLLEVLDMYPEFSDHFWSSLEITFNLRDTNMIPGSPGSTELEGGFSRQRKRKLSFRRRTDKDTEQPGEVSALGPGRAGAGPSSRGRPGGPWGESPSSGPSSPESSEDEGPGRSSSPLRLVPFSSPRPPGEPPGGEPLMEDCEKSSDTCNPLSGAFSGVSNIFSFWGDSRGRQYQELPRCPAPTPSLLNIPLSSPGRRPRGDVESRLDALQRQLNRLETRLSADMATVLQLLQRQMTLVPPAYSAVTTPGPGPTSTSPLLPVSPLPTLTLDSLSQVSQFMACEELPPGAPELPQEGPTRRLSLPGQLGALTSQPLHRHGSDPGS

Kp at 8 h [1]: 0.28
Kp at 8 h [2]: 2.66
recovery [4]: 72%
recovery [5]: 71%
Ki [6]: 11 nM
concentration at 4 h [7]: 11 ng/g
concentration at 4 h [8]: 0.048 µg/mL
Papp A→B at 2 h [9]: 2 nm/s
Papp B→A at 2 h [10]: 263 nm/s
efflux ratio at 2 h [11]: 144
Papp [12]: 49 nm/s
Papp [13]: 164 nm/s
concentration at 1 h [14]: 2.28 µg/mL
concentration at 1 h [15]: 3.13 µg/mL
concentration at 3 h [16]: 1.45 µg/mL
concentration at 3 h [17]: 1.39 µg/mL
concentration at 6 h [18]: 0.623 µg/mL
concentration at 6 h [19]: 0.689 µg/mL
concentration at 8 h [20]: 0.538 µg/mL
concentration at 8 h [21]: 0.607 µg/mL
concentration at 1 h [22]: 143 ng/g
concentration at 1 h [23]: 878 ng/g
concentration at 3 h [24]: 172 ng/g
concentration at 3 h [25]: 1130 ng/g
concentration at 6 h [26]: 148 ng/g
concentration at 6 h [27]: 1580 ng/g
concentration at 8 h [28]: 144 ng/g
concentration at 8 h [29]: 1620 ng/g
Kp at 1 h [30]: 0.06
Kp at 1 h [31]: 0.28
Kp at 3 h [32]: 0.12
Kp at 3 h [33]: 0.82
Kp at 6 h [34]: 0.24
Kp at 6 h [35]: 2.3
Structure (SMILES): CN1CC(c2c[nH]c3cc(-n4ccc(OCc5ccccc5)cc4=O)ccc23)C1
IC50 [3]: 12000 nM

Ki [6]: 6.7 nM
concentration at 4 h [7]: 22 ng/g
concentration at 4 h [8]: 0.14 µg/mL
Papp A→B at 2 h [9]: 2 nm/s
Papp B→A at 2 h [10]: 253 nm/s
efflux ratio at 2 h [11]: 150
Structure (SMILES): CN1CC(c2c[nH]c3cc(-n4ccc(OCc5ccccc5F)cc4=O)ccc23)C1

Ki [6]: 7.8 nM
concentration at 4 h [7]: 100 ng/g
concentration at 4 h [8]: 0.35 µg/mL
Papp A→B at 2 h [9]: 9 nm/s
Papp B→A at 2 h [10]: 537 nm/s
efflux ratio at 2 h [11]: 60
Structure (SMILES): CN1CC(c2c[nH]c3cc(-n4ccc(-c5ccc(Cl)cc5)cc4=O)ccc23)C1

Ki [6]: 4.9 nM
concentration at 4 h [7]: 600 ng/g
concentration at 4 h [8]: 0.19 µg/mL
Kp [38]: > 3
Structure (SMILES): CN1CC(N2CCc3cc(-n4ccc(-c5ccc(Cl)cc5)cc4=O)ccc32)C1

More lines, now with the values behind:

Structure (SMILES): CN1CC(c2cn(C)c3cc(-n4ccc(OCc5ccccc5)cc4=O)ccc23)C1
Ki [6]: 11 nM
concentration at 4 h [36]: 110 ng/g
concentration at 4 h [37]: 4 µg/mL
Kp [38]: 0.03

Structure (SMILES): COCCN1CC(c2c[nH]c3cc(-n4ccc(OCc5ccccc5)cc4=O)ccc23)C1
Ki [6]: 5.2 nM
concentration at 4 h [7]: 49 ng/g
concentration at 4 h [8]: 0.31 µg/mL
Papp A→B at 2 h [9]: 4 nm/s
Papp B→A at 2 h [10]: 341 nm/s
efflux ratio at 2 h [11]: 88

Structure (SMILES): O=c1cc(OCc2ccccc2)ccn1-c1ccc2c(C3CN(CCF)C3)c[nH]c2c1
Ki [6]: 4.3 nM
concentration at 4 h [7]: 130 ng/g
concentration at 4 h [8]: 0.62 µg/mL
Papp A→B at 2 h [9]: 14 nm/s
Papp B→A at 2 h [10]: 589 nm/s
efflux ratio at 2 h [11]: 43

Structure (SMILES): Cn1cc(C2CN(CCF)C2)c2ccc(-n3ccc(-c4ccc(F)cc4)cc3=O)cc21
Ki [6]: 9 nM
concentration at 4 h [7]: 810 ng/g
concentration at 4 h [8]: 1 µg/mL
Papp A→B at 2 h [9]: 71 nm/s
Papp B→A at 2 h [10]: 454 nm/s
efflux ratio at 2 h [11]: 6.4
Kp [38]: 0.8

Structure (SMILES): O=c1cc(OCc2ccccc2)ccn1-c1ccc2c(c1)CCN2C1CNC1
Ki [6]: 2.4 nM
concentration at 4 h [7]: 27 ng/g
concentration at 4 h [8]: 0.13 µg/mL

Structure (SMILES): CN1CC(N2CCc3cc(-n4ccc(OCc5ccccc5)cc4=O)ccc32)C1
Ki [6]: 2.5 nM
concentration at 4 h [7]: 780 ng/g
concentration at 4 h [8]: 0.5 µg/mL
Papp A→B at 2 h [9]: 26 nm/s
Papp B→A at 2 h [10]: 365 nm/s
efflux ratio at 2 h [11]: 14

Structure (SMILES): O=c1cc(OCc2ccccc2)ccn1-c1ccc2c(c1)CCN2C1CN(CCF)C1
Ki [6]: 4.9 nM
concentration at 4 h [7]: 520 ng/g
concentration at 4 h [8]: 0.42 µg/mL
Papp A→B at 2 h [9]: 177 nm/s
Papp B→A at 2 h [10]: 382 nm/s
efflux ratio at 2 h [11]: 2.2

Structure (SMILES): O=c1cc(-c2ccc(Cl)cc2)ccn1-c1ccc2c(c1)CCN2C1CN(CCF)C1
Ki [6]: 6.5 nM
concentration at 4 h [7]: 1100 ng/g
concentration at 4 h [8]: 0.65 µg/mL
Papp A→B at 2 h [9]: 289 nm/s
Papp B→A at 2 h [10]: 301 nm/s
efflux ratio at 2 h [11]: 1
